iPSC survival up: enhancers of single-cell hiPSC survival, primary screen, ATPlite luminescence; 100% = ROCK inhibitor wells, 0% = DMSO; survival enhancement, % at 20 µM; hit rate 0.044% among 360,000; AID 602274, 2012; in the data active = survival enhancement above about 18%;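 also: cells exposed to compounds for 16 hours before the ATP read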
Cneo AK release: Cryptococcus neoformans cell lysis inducers, primary screen, AK release luminescence, single concentration. C. neoformans lysis, adenylate kinase release luminescence, 4 h; normalised: neutral wells 0, clomiphene wells 100. hit rate 0.2% among 360,000. lysis activity, % at 15 µM. AID 651654, 2012;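 active = mean lysis activity across replicates of at least 80%, whatever share of replicates individually reach that level; inactive = mean lysis activity below 80%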
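Material – Cryptococcus neoformans yeast cells · Quantity – 5 × 10^6 yeast cells/mL · Buffer or medium – YPD medium · Compound – single dose · Timing – 4 h static compound exposure, 37 °C, read 1 h post-reagent · Signal – adenylate kinase release luminescence · Read-out basis – lysis from increased AK signal · Benchmarks – Clomiphene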
SKN-1 inh: suppressors of acrylamide-induced Pgst-4::GFP reporter in worms, primary screen, SKN-1 inhibitor project, whole organism, uHTS, GFP/RFP fluorescence ratio, strain VP596; C. elegans VP596 Pgst-4::GFP/RFP ratio, 24 h; inhibition, % at 21.8 µM; hit rate 0.49% among 360,000;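 active = interference check ratio from 0.5 to 1.5 plus GFP to RFP signal ratio inhibition reaching or exceeding a fixed threshold, cut at about 30% in these data, passing the limit was not always enough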
DAGLB inh: DAGLB lipase inhibitors, primary screen, biochemical, fluorescence, HTS. HEK293T DAGLB membrane lysate, EnzChek fluorogenic substrate. AID 504411, 2011. inhibition, % at 5.17 µM. hit rate 0.059% among 340,000. Diacylglycerol lipase-beta (Homo sapiens), Q8NCG7; in the data active = inhibition above about 34%;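 also: 0% = enzyme with vehicle and 100% = wells lacking enzyme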
Target sequence (Q8NCG7 whole entry, looked up): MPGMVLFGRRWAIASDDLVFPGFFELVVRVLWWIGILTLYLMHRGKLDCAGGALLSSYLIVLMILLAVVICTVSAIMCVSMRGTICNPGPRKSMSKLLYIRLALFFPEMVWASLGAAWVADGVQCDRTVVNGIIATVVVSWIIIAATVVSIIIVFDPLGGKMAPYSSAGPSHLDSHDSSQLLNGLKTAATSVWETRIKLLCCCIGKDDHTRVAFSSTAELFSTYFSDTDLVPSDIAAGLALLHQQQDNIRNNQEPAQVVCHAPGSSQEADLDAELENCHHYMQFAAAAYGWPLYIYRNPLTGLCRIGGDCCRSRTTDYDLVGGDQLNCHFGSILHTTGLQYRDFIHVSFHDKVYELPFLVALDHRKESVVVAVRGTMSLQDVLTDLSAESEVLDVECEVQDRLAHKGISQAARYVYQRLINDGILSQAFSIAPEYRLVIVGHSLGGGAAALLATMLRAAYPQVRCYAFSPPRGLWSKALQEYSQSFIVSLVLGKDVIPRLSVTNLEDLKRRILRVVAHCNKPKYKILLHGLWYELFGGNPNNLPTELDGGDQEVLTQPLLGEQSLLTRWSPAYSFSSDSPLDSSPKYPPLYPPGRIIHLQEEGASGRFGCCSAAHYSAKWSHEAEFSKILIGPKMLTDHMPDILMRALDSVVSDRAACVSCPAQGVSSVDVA
MT1-MMP act inh: blockers of MT1-MMP proenzyme processing, primary screen, HT1080 RFP-PRO-GFP cells, GFP/RFP fluorescence | Matrix metalloproteinase-14 (Homo sapiens), P50281 | GFP/RFP ratio fluorescence, overnight; percent of plate control window, DMSO zero | GFP/RFP ratio change, % at 20 µM | hit rate 0.061% among 360,000;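 active = GFP/RFP ratio change of at least 30% with cell ATP level not reduced by more than half and red fluorescence within 50% of control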
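system = RFP-PRO-GFP reporter HT1080 cells | dosing = 20 µM single dose, 1% DMSO | timing = overnight cell settling, then overnight compound exposure, 37 °C, 5% CO2 | read-out basis = GFP/RFP fluorescence ratio | controls = DMSO and RFP-L50D-GFP cell wells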
Ecoli rRNA inh: reduced GFP signal of wild-type E. coli, primary screen, bacterial rRNA inhibitor project, GFP/RFP fluorescence, OD600, single point; AID 720706, 2013; E. coli WT GFP vs humanized-ribosome RFP mutants, 24 h; active compounds read low; DMSO median 0, no signal -100; GFP signal change (wild-type ribosome), % (test concentration not listed); hit rate 1.6% among 350,000;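 active = significant combined selectivity score with lowered wild-type GFP, culture density cut under 30%, mutant RFP and density less affected; inactive = any of these conditions unmet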
* = called active by the depositor; . = not tested or not shown. This is a sample that favours compounds with a hit; in the whole collection about 1.8% have one here.

SMILES	iPSC survival up	Cneo AK release	SKN-1 inh	DAGLB inh	MT1-MMP act inh	Ecoli rRNA inh
CC(=O)N(C)C[C@@H]1Oc2ncc(-c3ccccc3C)cc2C(=O)N([C@H](C)CO)C[C@@H]1C	.	2	.	.	.	2
COc1ccccc1CNC(=O)CCCc1cn(C)c2ccccc12	0	-3	-34	-7	15	-25
C[C@@H]1CN([C@@H](C)CO)C(=O)Cc2cc(NC(=O)CCCCCC(=O)Nc3ccccc3N)ccc2O[C@@H]1CN(C)C(=O)Nc1ccccc1	.	0	.	.	.	3
Oc1ccc(N=Nc2ccccc2-c2nn[nH]n2)c(O)c1	-1	-2	11	20	18	-31*
COc1ccc(C(=O)CSc2ccc(-c3ccccc3)nn2)cc1	-1	-1	-8	-5	4	.
O=C(CCN1C(=O)/C(=C/c2ccccc2Cl)SC1=S)Nc1ccccc1C(=O)O	0	-4	39*	13	2	-41
COc1ccc(-c2cc(-c3ccccc3)n[nH]2)c(O)c1	-1	-5	35*	0	6	-57
O=C(NCC(F)(F)F)[C@@H]1[C@@H](CO)[C@@H]2Cn3c(ccc(-c4ccncc4)c3=O)[C@@H]2N1Cc1ccncc1	.	0	.	.	.	4
O=[N+]([O-])c1ccc(N2CCCCC2)cc1	-1	3	11	.	2	.
C[C@H]1CN([C@@H](C)CO)C(=O)c2cccc(NC(=O)CCCCCC(=O)Nc3ccccc3N)c2O[C@@H]1CN(C)Cc1ccc2c(c1)OCO2	.	-2	.	.	.	-12
C[C@@H]1CN([C@@H](C)CO)C(=O)c2ccccc2-c2ccccc2CO[C@H]1CN(C)C(=O)c1ccccc1	.	41	.	.	.	1
O=C(NC1Cc2ccccc2C1)[C@@H]1[C@@H](CO)[C@@H]2Cn3c(cccc3=O)[C@@H]2N1C(=O)c1ccccn1	.	2	.	.	.	0
O=C(O)CNS(=O)(=O)c1ccc2c(c1)C(=O)c1cc(S(=O)(=O)NCC(=O)O)ccc1-2	1	0	29*	-1	-1	7
Nc1ccc(CSc2ccc(Cl)cc2)c(Cl)c1	5	3	45*	0	4	.
COCc1cc(/C=N\NC(=O)COc2ccccc2)ccc1OC	4	.	8	0	-2	-27*
CC(C)NC(=O)N[C@@H]1C=C[C@H](CC(=O)N2CCCCC2)O[C@H]1CO	.	-1	.	.	.	4
C[C@@H]1CN([C@H](C)CO)S(=O)(=O)c2ccc(-c3cncnc3)cc2O[C@@H]1CN(C)C(=O)C1CCC1	.	0	.	.	.	2
Brc1ccc(-c2nc(-c3ccccc3)no2)o1	-2	3	79*	-13	-5	.
O=C(Nc1ccc([N+](=O)[O-])cc1)c1cccc([N+](=O)[O-])c1	-1	-1	4	1	0	2
CCN(CC)C(=O)CSc1nc2ccccc2c(=O)n1-c1cccc(OC)c1	-1	2	-4	0	10	.
COc1ccc(/C=C/c2cc(C(=O)O)c3ccccc3n2)cc1	-1	-2	-14	1	-1	15
O=C(/C=C/c1ccco1)N1CCc2ccccc21	-1	-6	58*	0	-6	-1
COc1ccc(-c2ccc([C@H]3[C@H](C#N)N(C(=O)NC4CCCC4)[C@H]3CO)cc2)cc1	.	0	.	.	.	.
CSc1nsc(SCc2ccc(F)cc2)n1	0	-1	60*	-7	0	.
O=C(NNC(=O)c1ccc(Cl)cc1Cl)c1cnccn1	0	.	2	2	3	-35*
SMILES	iPSC survival up	Cneo AK release	SKN-1 inh	DAGLB inh	MT1-MMP act inh	Ecoli rRNA inh
CCC(C)(C)NC(=S)Nc1ccc(-c2nc3ccc(C)cc3s2)cc1	-3	-9	6	-3	2	.
C[C@@H]1ON(C)[C@H]2C[C@H]3c4[nH]c5c(-c6ccccc6)cccc5c4CCN3C[C@@H]12	.	.	.	.	.	-26*
C[C@H](CO)N1C[C@H](C)[C@H](CN(C)S(=O)(=O)c2cccs2)Oc2ncccc2C1=O	.	-7	.	.	.	6
CN/N=C(\Cc1nc2ccccc2[nH]1)c1ccc([N+](=O)[O-])cc1	-2	.	7	5	-1	-22*
Cc1nc2cc(Cl)c(Cl)cc2n1CCCO	-1	0	22	.	-3	-22*
COc1ccc(CN(C)C[C@@H]2Oc3ccc(NC(=O)NC4CCCCC4)cc3CC(=O)N([C@H](C)CO)C[C@@H]2C)cc1	.	-3	.	.	.	-2
O=C(O)C/C(=C\c1ccc(N2CCOCC2)c([N+](=O)[O-])c1)c1nc2ccccc2s1	0	1	-2	11	1	-25*
Clc1cc(Cl)c2nc(N3CCCC3)sc2c1	-2	-1	37*	-5	-2	.
CC(=O)Nc1ccc(Nc2nc(C)c([N+](=O)[O-])c(Nc3ccccc3)n2)cc1	3	.	9	5	-8	.
CO[C@@H](CN(C)Cc1cc(F)ccc1F)[C@H](C)CN([C@@H](C)CO)S(=O)(=O)c1ccc(F)cc1	.	0	.	.	.	2
c1ccc(C(c2ccccc2)c2noc(CN3CCC(c4ccncc4)CC3)n2)cc1	1	-3	-8	-5	3	-43*
C[C@H](CO)N1C[C@H](C)[C@H](CN(C)C(=O)NC2CCCCC2)OCCCC[C@H](C)Oc2ccc(NC(=O)C3CCCCC3)cc2C1=O	.	104*	.	.	.	-2
CO[C@H]1CN(C)C(=O)c2cc(NC(=O)C3CC3)ccc2OC[C@H](C)N(CC2CC2)C[C@@H]1C	.	-3	.	.	.	2
CCc1ccc(/C=C2/SC(N3CCOCC3)=NC2=O)cc1	0	.	8	-2	3	-19*
COc1cccc(C(=O)Nc2ccc3c(c2)OC[C@@H](C)N(C(C)=O)C[C@H](C)[C@@H](OC)CN(C)C3=O)c1	.	.	.	.	.	-6
Cc1[nH]c2ccccc2c1/C=N/NC(=O)c1cc(-c2ccccc2)n[nH]1	0	0	-14	.	0	-23*
O=C(NC12CC3CC(CC(C3)C1)C2)N1CCN(c2ccccn2)CC1	-1	-2	-6	2	6	-19
C[C@H](CO)N1C[C@H](C)[C@@H](CN(C)C(=O)Nc2cccc3ccccc23)Oc2ccc(NS(=O)(=O)c3cn(C)cn3)cc2C1=O	.	0	.	.	.	4
